Measured values collected from several papers.
Protocols differ between the studies behind these lines. Values after ≈ are worked out from the molar mass of the structure shown.

SMILES | organism | test | test system | setting | quantity | result
CC(=O)N1CCN(c2ccc(OCC3COC(Cn4ccnc4)(c4ccc(Cl)cc4Cl)O3)cc2)CC1 (stereo not shown) | Saccharomyces cerevisiae | microbial growth, well diffusion | ATCC9763 | 500 µg/mL | inhibition zone | 20 mm
O=C(NC(=S)Nc1nccs1)c1cccs1 | Leishmania tropica | parasite growth, resazurin | – | promastigote | IC50 | 1530 nM
Cc1c(C(N)=O)c(N)n(N)c(=O)c1C#N | Saccharomyces cerevisiae | microbial growth, well diffusion | ATCC9763 | 500 µg/mL | inhibition zone | 11 mm
COc1ccc(Cc2[nH]/c(=N/C(=O)C34CC5CC(CC(C5)C3)C4)n(C)c2-c2ccc(OC(=O)c3ccc(C(F)(F)F)cc3)c(OC)c2)cc1 | Hepatitis B virus | viral replication, inhibitor | HePAD38 | – | IC50 | 5220 nM
N#Cc1c(-c2ccc(Cl)cc2Cl)c(C(N)=O)c(N)n(N)c1=O | Saccharomyces cerevisiae | microbial growth, well diffusion | ATCC9763 | 500 µg/mL | inhibition zone | 10 mm
O=C(O)c1cn(C2CC2)c2cc(N3CCNCC3)c(F)cc2c1=O | Shigella sonnei | microbial growth | ATCC25931 | – | MIC | 0.88 µM (≈ 0.292 µg/mL)
O=C(NC(=S)Nc1cccc(O)c1)c1ccco1 | Leishmania tropica | parasite growth, resazurin | – | promastigote | IC50 | 680 nM
COc1ccc(Cc2[nH]/c(=N/C(=O)C34CC5CC(CC(C5)C3)C4)n(C)c2Cc2ccc(OC)c(OC)c2)cc1 | Hepatitis B virus | viral replication, inhibitor | HePAD38 | – | IC50 | 240 nM
O=C(NC(=S)Nc1ccccn1)c1cccs1 | Leishmania tropica | parasite growth, resazurin | – | promastigote | IC50 | 790 nM
COc1ccc(Cc2[nH]/c(=N/C(=O)C34CC5CC(CC(C5)C3)C4)n(C)c2-c2ccc(OC(=O)C3CC3)c(OC)c2)cc1 | Hepatitis B virus | viral replication, inhibitor | HePAD38 | – | IC50 | 49300 nM
